FGF22 binding = FGF22 (human) thermal shift binding; 340,000 tested, 1.5% active; activity (Tm shift, normalised), % at 9.99 µM; AID 651658; recombinant FGF22 thermal shift, SYPRO orange fluorescence; percent of sucrose octasulfate shift, DMSO zero; Q9HCT0;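 active = mean Tm shift, scaled 0 neutral to 100 positive control, at about 1.3% or above, every replicate too, limit read from the data; inconclusive = no clear call, values can overlap the other calls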
Target sequence (Q9HCT0 whole entry, looked up): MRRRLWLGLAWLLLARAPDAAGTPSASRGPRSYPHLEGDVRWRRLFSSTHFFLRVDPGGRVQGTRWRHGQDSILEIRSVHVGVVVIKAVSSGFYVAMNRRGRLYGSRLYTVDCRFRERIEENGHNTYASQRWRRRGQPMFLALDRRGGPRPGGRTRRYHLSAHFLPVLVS
Vif inh = inhibitors of HIV Vif | HEK293T cells, Vif self-association by quenched fluorescence, imaging, 24 h | inhibition, % at 7.49 µM | 340,000 tested, 0.35% active; in the data active = inhibition above about 50%, passing the limit was not always enough; inconclusive = no clear call, values can overlap the other calls; inactive = below about 31%
PGC1a acetyl inh = modulators of PGC1a acetylation. U2OS PGC1a acetylation, AlphaScreen anti-acetyl-lysine; with virally co-expressed GCN5 acetyltransferase. inhibition, % at 15.6 µM. 350,000 tested, 0.17% active;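 active = every replicate shows inhibition of at least 40%; inconclusive = mean inhibition at least 40% but some replicate below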;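 note: 0% = neutral control wells and 100% = positive control wells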
Cneo AK release = Cryptococcus neoformans lysis via adenylate kinase release; C. neoformans lysis, adenylate kinase release luminescence, 4 h; normalised: neutral wells 0, clomiphene wells 100; 360,000 tested, 0.2% active; lysis activity, % at 15 µM;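 active = mean lysis activity across replicates of at least 80%, whatever share of replicates individually reach that level; inactive = mean lysis activity below 80%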
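Material: C. neoformans cells; Schedule: 4 h static compound exposure, 37 °C, read 1 h post-reagent; Measured by: adenylate kinase release luminescence; Read-out: signal increase indicating cell lysis; Controls: Clomiphene as positive lysis control.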
rRNA inh HTS = inhibitors of bacterial rRNA selective over humanized ribosomes; E. coli WT GFP vs humanized-ribosome RFP mutants, fluorescence, 24 h; stronger effect = lower value; DMSO median 0, no signal -100; GFP signal change (wild-type ribosome), % (concentration not given with the values); 350,000 tested, 1.6% active;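 active = significant combined selectivity score with lowered wild-type GFP, culture density cut under 30%, mutant RFP and density less affected; inactive = any of these conditions unmet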
PglD inh = PglD (C. jejuni) enzyme inhibition. 360,000 tested, 0.098% active. purified PglD enzyme, DTNB colorimetric CoA detection. inhibition, % at 12.5 µM; in the data active = inhibition above about 16%, passing the limit was not always enough; inconclusive = no clear call, values can overlap the other calls
AID977621 = wild-type E. coli growth inhibition versus H69 humanized strain – H69 mutant RFP, wild-type GFP, cherry-pick, dose response; shares compounds with rRNA inh HTS; fluorescence, 24 h; activity change, negative = inhibition at 50 µM; 1,900 tested, under 10 active;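 active = Wild-type ribosome reporter drop at least double the humanized mutant ribosome reporter drop, growth loss under a set limit; inconclusive = no clear call, values can overlap the other calls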;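 note: wild-type GFP and H69 mutant RFP strains grown together 50/50 in each well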
AID977628 = growth of wild-type and h24-humanized E. coli strains – h24 mutant RFP vs wild-type GFP, cherry-pick, dose response; shares compounds with rRNA inh HTS; E. coli WT GFP strain growth, fluorescence, 24 h; activity change, negative = inhibition at 50 µM; 1,900 tested, under 10 active;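 active = compound lowering the normal-ribosome reporter at least twice as much as the humanized-ribosome reporter, growth loss under a set limit; inconclusive = no clear call, values can overlap the other calls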;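 note: wild-type GFP and h24 humanized RFP strains co-cultured 1 to 1 per well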
Starred values were filed as active, the others as inactive; ! = repeats disagree. Shown are actives, neighbours in structure and some others; about 2.9% of the full set was active somewhere.

What do the screens show for `Cc1nc(-c2cccc(NC(=O)c3cccs3)c2)cs1`?
Vif inh: 8; PGC1a acetyl inh: -2; Cneo AK release: 0; PglD inh: 4

What do the screens show for `CNC(=O)C[C@@H]1CC[C@@H]2[C@@H](COc3ccc(NC(=O)c4ccc(C(F)(F)F)cc4)cc3C(=O)N2C)O1`?
FGF22 binding: 0; PGC1a acetyl inh: 17; Cneo AK release: 4; rRNA inh HTS: -3; PglD inh: 0

How did COc1ccccc1NS(=O)(=O)c1cc(NC(=O)CNC(=O)c2ccccc2)ccc1C do in these assays?
FGF22 binding: 0; Vif inh: -2; PGC1a acetyl inh: 3; Cneo AK release: 5; rRNA inh HTS: -20*; PglD inh: 0; AID977621: inconclusive

Results for Cc1ccccc1SCC(=O)OCC(=O)Nc1sccc1C(N)=O ?
FGF22 binding: 0; Vif inh: -4; rRNA inh HTS: -29*; AID977621: -8.3; AID977628: -0.1

What do the screens show for `Cc1ccc(S(=O)(=O)Nc2ccc3c(c2)CC(=O)N([C@@H](C)CO)C[C@@H](C)[C@H](CN(C)Cc2ccc4c(c2)OCO4)O3)cc1`?
FGF22 binding: 0; PGC1a acetyl inh: 1; Cneo AK release: 1; rRNA inh HTS: -12; PglD inh: -2

How did O=C(Nc1ccccc1)N[C@H]1CC[C@@H](CCn2cc(C3(O)CCCC3)nn2)O[C@H]1CO do in these assays?
FGF22 binding: 0; PGC1a acetyl inh: -4; Cneo AK release: 13; rRNA inh HTS: -2; PglD inh: 3

How did CC(=O)Cc1cc(O)c2ccccc2c1OC(=O)c1ccc(Br)cc1 do in these assays?
FGF22 binding: 0; Vif inh: inconclusive; PGC1a acetyl inh: 6; rRNA inh HTS: -14*; AID977621: 6.9; AID977628: 0.52

What do the screens show for `CC=Cc1ccc2n(c1=O)C[C@H]1[C@H](CO)[C@@H](C(=O)NCc3ccccn3)[C@@H]2N1CC1CC1` (mixture of isomers)?
FGF22 binding: 0; PGC1a acetyl inh: -19; Cneo AK release: -2; rRNA inh HTS: 2; PglD inh: 3

How did Cc1nn(S(=O)(=O)c2ccc(Cl)cc2)c(C)c1Sc1ccc([N+](=O)[O-])cc1 do in these assays?
FGF22 binding: 0; Vif inh: -14; PGC1a acetyl inh: -6; Cneo AK release: -3; rRNA inh HTS: -28*; PglD inh: -3; AID977621: -2.6

Results for O=C(COC(=O)CNC(=O)c1ccc(F)cc1)Nc1cccc(S(=O)(=O)N2CCCC2)c1 ?
FGF22 binding: 0; Vif inh: 4; rRNA inh HTS: -18*; AID977621: -11; AID977628: -3.9

Results for O=C(COC(=O)CCC(=O)c1ccc(F)cc1)NCCc1ccccc1 ?
FGF22 binding: 0; Vif inh: 7; PGC1a acetyl inh: -3; Cneo AK release: -1; rRNA inh HTS: -21*; PglD inh: 3; AID977621: -11

What do the screens show for `CCCNC(=O)N1CC2(CN(S(=O)(=O)CC)C2)c2c(n(C)c3cc(OC)ccc23)[C@H]1CO`?
FGF22 binding: 0; PGC1a acetyl inh: 9; rRNA inh HTS: -5

What do the screens show for `C[C@H](CO)N1C[C@H](C)[C@@H](CN(C)Cc2ccncc2)Oc2c(NC(=O)Cn3cnnn3)cccc2C1=O`?
rRNA inh HTS: -1

What do the screens show for `Cc1noc(C)c1S(=O)(=O)N(C)C[C@@H]1Oc2ccc(NC(=O)NC3CCCCC3)cc2CC(=O)N([C@H](C)CO)C[C@H]1C`?
FGF22 binding: 0; PGC1a acetyl inh: 5; Cneo AK release: 13; rRNA inh HTS: -3; PglD inh: 0

Screening results as filed in PubChem.
